Data published in ChEMBL document CHEMBL1152262, “New cyclic somatostatin analogues containing a pyrazinone ring: importance of Tyr for antiproliferative activity” (2008).
Where a SMILES comes first, the peptide text is derived from it. Bridges are numbered along the chain shown (N, C = ends). [ ]: non-standard residue; d: D form.

Experiments:
Format in all cases: functional
SW480 [1] = assay: Antiproliferative activity against human SW480 cells at 10 uM by MTT assay
Method in brief: (§1)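 MTT read-out of proliferation in A431 (human epithelial tumour) and SW480 (human colon carcinoma) cells, both described as expressing SSTRs. Each analogue was tested at […]. TT-232 and cycloheximide were run as positive controls.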

A-431 [2] = assay: Antiproliferative activity against human A431 cells at 25 uM by MTT assay; method in brief: as §1
A-431 [3] = assay: Antiproliferative activity against human A431 cells at 10 uM by MTT assay; method in brief: as §1
SW480 [4] = assay: Antiproliferative activity against human SW480 cells at 50 uM by MTT assay; method in brief: as §1
A-431 [5] = assay: Antiproliferative activity against human A431 cells at 50 uM by MTT assay; method in brief: as §1
SW480 [6] = assay: Antiproliferative activity against human SW480 cells at 25 uM by MTT assay; method in brief: as §1

Compound | Activity (SW480 [1]) | Activity (A-431 [2]) | Activity (A-431 [3]) | Activity (SW480 [4]) | Activity (A-431 [5]) | Activity (SW480 [6])
Cc1cc(O)cc(C)c1C[C@@H]1NC(=O)CCc2nc(C)c([nH]c2=O)CCCCNC(=O)[C@H](CCCCN)NC(=O)[C@@H](Cc2c[nH]c3ccccc23)NC1=O | 2% | 0% | 0% | 7% | 0% | 11%
C[C@@H](O)[C@H](NC(=O)[C@@H]1CSSC[C@H](NC(=O)[C@H](N)Cc2ccccc2)C(=O)N[C@@H](Cc2ccc(O)cc2)C(=O)N[C@H](Cc2c[nH]c3ccccc23)C(=O)N[C@@H](CCCCN)C(=O)N1)C(N)=O [TT-232] (H-[dF]CY[dW]KCT-NH2; disulfide 2-6) | 13% | 60% | 50% | 88% | 80% | 47%
C[C@@H]1C[C@@H]([C@H](O)CC2CC(=O)NC(=O)C2)C(=O)[C@@H](C)C1 [CYCLOHEXIMIDE] | 68% | 70% | 40% | 92% | 80% | 85%
Cc1nc2c(=O)[nH]c1CCCCNC(=O)[C@H](CCCCN)NC(=O)[C@@H](Cc1c[nH]c3ccccc13)NC(=O)[C@H](Cc1ccc(O)cc1)NC(=O)CC2 | 35% | 42% | 28% | 35% | 58% | 31%
Cc1nc2c(=O)[nH]c1CCC(=O)N[C@@H](Cc1ccc(O)cc1)C(=O)N[C@H](Cc1c[nH]c3ccccc13)C(=O)N[C@@H](CCCCN)C(=O)NCCCC2 | 24% | 36% | 19% | 7% | 56% | 23%
Cc1cc(O)cc(C)c1C[C@@H]1NC(=O)CCc2[nH]c(=O)c(nc2C)CCCCNC(=O)[C@H](CCCCN)NC(=O)[C@@H](Cc2c[nH]c3ccccc23)NC1=O | 8% | 0% | 0% | 14% | 0% | 16%
Cc1nc2c(=O)[nH]c1CCCCNC(=O)[C@H](CCCCN)NC(=O)[C@@H](Cc1c[nH]c3ccccc13)NC(=O)[C@H](Cc1ccccc1)NC(=O)CC2 | 2% | 0% | 0% | 4% | 0% | 4%
Cc1nc2c(=O)[nH]c1CCC(=O)N[C@@H](Cc1ccccc1)C(=O)N[C@H](Cc1c[nH]c3ccccc13)C(=O)N[C@@H](CCCCN)C(=O)NCCCC2 | 0% | 28% | 31% | 0% | 25% | 7%
